# According to ChEMBL document CHEMBL1687819, “Identification and characterization of the multidrug resistance gene cfr in a Panton-Valentine leukocidin-positive sequence type 8 methicillin-resistant Staphylococcus aureus IVa (USA300) isolate” (2010):
# Legend:
# Format in all cases: functional
# Staphylococcus aureus [1] = test: Antibacterial activity against methicillin-resistant Staphylococcus aureus M05/0060 harboring cfr-encoding conjugative pSCFS7 and fexA by broth microdilution method
# Procedure, shortened: (§1)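 Broth microdilution MICs per CLSI M07-A8 and M100-S20, run side by side on clinical MRSA isolate M05/0060, its plasmid-cured derivative M05/0060-C1, plasmid-free novobiocin-resistant recipient XU21 and transconjugant XU21-T1. Curing was by five serial 24 h passages in BHI broth at 43°C, 200 rpm. Transconjugants came from filter mating, selected on BHI agar with novobiocin 100 µg/ml plus chloramphenicol 30 µg/ml.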
# Staphylococcus aureus [2] = test: Antibacterial activity against pSCFS7-deficient methicillin-resistant Staphylococcus aureus M05/0060-C1 by broth microdilution method; procedure, shortened: as §1
# Staphylococcus aureus [3] = test: Antibacterial activity against Staphylococcus aureus XU21-T1 harboring cfr-encoding conjugative pSCFS7 and fexA by broth microdilution method; procedure, shortened: as §1
# Staphylococcus aureus [4] = test: Antibacterial activity against Staphylococcus aureus XU21 by broth microdilution method; procedure, shortened: as §1
SMILES,MIC (Staphylococcus aureus [1]),MIC (Staphylococcus aureus [2]),MIC (Staphylococcus aureus [3]),MIC (Staphylococcus aureus [4])
CC1=C\[C@@H](O)CC(=O)Cc2nc(co2)C(=O)N2CCC=C2C(=O)O[C@H](C(C)C)[C@H](C)/C=C/C(=O)NC\C=C\1 [VIRGINIAMYCIN FACTOR M1],32 µg/mL,1 µg/mL,32 µg/mL,1 µg/mL
C=C[C@]1(C)C[C@@H](OC(=O)CSCCN(CC)CC)[C@]2(C)[C@H](C)CC[C@]3(CCC(=O)[C@H]32)[C@@H](C)[C@@H]1O [TIAMULIN],≥ 128 µg/mL,1 µg/mL,≥ 128 µg/mL,1 µg/mL
Cc1onc(-c2ccccc2)c1C(=O)N[C@@H]1C(=O)N2[C@@H]1SC(C)(C)[C@@H]2C(=O)O [OXACILLIN],≥ 32 µg/mL,≥ 32 µg/mL,0.12 µg/mL,0.12 µg/mL
CC[C@H]1OC(=O)[C@H](C)[C@@H](O[C@H]2C[C@@](C)(OC)[C@@H](O)[C@H](C)O2)[C@H](C)[C@@H](O[C@@H]2O[C@H](C)C[C@H](N(C)C)[C@H]2O)[C@](C)(O)C[C@@H](C)C(=O)[C@H](C)[C@@H](O)[C@]1(C)O [ERYTHROMYCIN],≥ 64 µg/mL,≥ 64 µg/mL,0.5 µg/mL,0.5 µg/mL
CC(=O)NC[C@H]1CN(c2ccc(N3CCOCC3)c(F)c2)C(=O)O1 [LINEZOLID],8 µg/mL,1 µg/mL,–,1 µg/mL
O=C(N[C@H](CO)[C@H](O)c1ccc([N+](=O)[O-])cc1)C(Cl)Cl [CHLORAMPHENICOL],256 µg/mL,8 µg/mL,128 µg/mL,8 µg/mL
CCC[C@@H]1C[C@@H](C(=O)N[C@@H]([C@H]2O[C@H](SC)[C@H](O)[C@@H](O)[C@H]2O)[C@H](C)Cl)N(C)C1 [CLINDAMYCIN],≥ 128 µg/mL,0.25 µg/mL,≥ 128 µg/mL,0.25 µg/mL
CS(=O)(=O)c1ccc([C@@H](O)[C@@H](CF)NC(=O)C(Cl)Cl)cc1 [FLORFENICOL],256 µg/mL,4 µg/mL,256 µg/mL,4 µg/mL
